Assay results taken from ChEMBL document CHEMBL2407036, “Flow Synthesis and Biological Studies of an Analgesic Adamantane Derivative That Inhibits P2X7-Evoked Glutamate Release” (ACS Med Chem Lett, 2013).
The source made the active and inactive calls.

Legend:
[1] = tested on: Mus musculus; assay: Analgesic activity in Swiss albino mouse assessed as inhibition of acetic acid-induced abdominal contraction at 20 to 60 mg/kg, po measured after 30 mins; assay type: functional, organism-based; details: Abdominal cavity
[2] = tested on: Rattus norvegicus; assay: Antinociceptive activity against carrageenan-induced hyperalgesia in rat assessed as paw pressure at 40 mg/kg, po measured after 60 mins (reference value: 31.8 +/- 2.2 g); assay type: functional
In short: (§1)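 Rats received intraplantar carrageenan before oral dosing. Paw-pressure withdrawal threshold (g) was measured before treatment and at 15, 30, 60 and 90 min after it. Carrageenan-injected rats given vehicle served as reference, with saline-injected rats as a further control.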

[3] = tested on: Rattus norvegicus; assay: Antinociceptive activity against carrageenan-induced hyperalgesia in rat assessed as paw pressure at 40 mg/kg, po measured after 15 mins (reference value: 32.8 +/- 2.9 g); assay type: functional; in short: as §1
[4] = tested on: Rattus norvegicus; assay: Antinociceptive activity against carrageenan-induced hyperalgesia in rat assessed as paw pressure at 40 mg/kg, po measured after 90 mins (reference value: 34.8 +/- 3.1 g); assay type: functional; in short: as §1
[5] = tested on: Rattus norvegicus; assay: Antinociceptive activity against carrageenan-induced hyperalgesia in rat assessed as paw pressure at 10 mg/kg, po measured after 15 mins (reference value: 32.8 +/- 2.9 g); assay type: functional; in short: as §1
[6] = tested on: Rattus norvegicus; assay: Antinociceptive activity against carrageenan-induced hyperalgesia in rat assessed as paw pressure at 40 mg/kg, po measured after 30 mins (reference value: 30.6 +/- 3.2 g); assay type: functional; in short: as §1
[7] = tested on: Rattus norvegicus; assay: Antinociceptive activity against carrageenan-induced paw edema in rat assessed as paw edema volume at 60 mg/kg, po measured after 30 mins (reference value: 2.71+/- 0.08 ml); assay type: functional
[8] = species on record: Rattus norvegicus; assay: Inhibition of K+ depolarization-induced [3H]D-aspartate efflux in Sprague-Dawley rat synaptosome preincubated at 0.1 uM for 8 mins by liquid scintillation counting; assay type: functional, tissue-based; details: Brain
In short: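 Purified rat cerebrocortical synaptosomes loaded with [3H]D-aspartate and superfused. Depolarization with KCl added for 120 s. Compound added 8 min before K+ depolarization. Evoked efflux measured as mean ± SEM of 3−12 independent experiments in triplicate.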

[9] = tested on: Rattus norvegicus; assay: Antinociceptive activity against carrageenan-induced paw edema in rat assessed as paw edema volume at 10 mg/kg, po measured after 30 mins (reference value: 2.71+/- 0.08 ml); assay type: functional
[10] = tested on: Rattus norvegicus; assay: Antinociceptive activity against carrageenan-induced hyperalgesia in rat assessed as paw pressure at 60 mg/kg, po measured after 30 mins (reference value: 30.6 +/- 3.2 g); assay type: functional; in short: as §1
[11] = tested on: Rattus norvegicus; assay: Antinociceptive activity against carrageenan-induced hyperalgesia in rat assessed as paw pressure at 60 mg/kg, po measured after 15 mins (reference value: 32.8 +/- 2.9 g); assay type: functional; in short: as §1
[12] = tested on: Rattus norvegicus; assay: Antinociceptive activity against carrageenan-induced hyperalgesia in rat assessed as paw pressure at 60 mg/kg, po measured after 90 mins (reference value: 34.8 +/- 3.1 g); assay type: functional; in short: as §1
[13] = tested on: Rattus norvegicus; assay: Antinociceptive activity against carrageenan-induced hyperalgesia in rat assessed as paw pressure at 10 mg/kg, po measured after 90 mins (reference value: 34.8 +/- 3.1 g); assay type: functional; in short: as §1
[14] = tested on: Mus musculus; assay: Analgesic activity in Swiss albino mouse assessed as inhibition of acetic acid-induced abdominal contraction at 10 to 60 mg/kg, po measured after 30 mins; assay type: functional, organism-based; details: Abdominal cavity
[15] = target: T1, P2X purinoceptor 7 (Rattus norvegicus) (UniProt Q64663); assay: Antagonist activity at P2X7 in Sprague-Dawley rat synaptosome assessed as inhibition of BzATP-induced [3H]D-aspartate efflux preincubated at 0.1 uM for 8 mins by liquid scintillation counting in absence of extracellular Ca2+; details: Brain
T1 sequence (whole entry): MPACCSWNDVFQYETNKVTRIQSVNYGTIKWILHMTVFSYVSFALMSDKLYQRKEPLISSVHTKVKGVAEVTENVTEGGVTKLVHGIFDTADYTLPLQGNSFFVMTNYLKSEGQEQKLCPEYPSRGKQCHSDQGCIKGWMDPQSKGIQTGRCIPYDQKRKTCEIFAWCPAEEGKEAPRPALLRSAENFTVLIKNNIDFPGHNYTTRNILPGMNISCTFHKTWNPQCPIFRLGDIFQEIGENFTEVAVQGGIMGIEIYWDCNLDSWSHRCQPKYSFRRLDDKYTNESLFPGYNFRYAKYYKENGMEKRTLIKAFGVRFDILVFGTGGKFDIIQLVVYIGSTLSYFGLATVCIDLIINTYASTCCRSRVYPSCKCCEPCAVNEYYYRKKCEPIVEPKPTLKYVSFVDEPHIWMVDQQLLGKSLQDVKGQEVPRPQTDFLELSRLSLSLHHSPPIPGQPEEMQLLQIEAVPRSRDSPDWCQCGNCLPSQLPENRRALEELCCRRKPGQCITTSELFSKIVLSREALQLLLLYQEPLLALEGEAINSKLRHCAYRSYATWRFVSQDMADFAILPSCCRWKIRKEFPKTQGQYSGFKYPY
In short: (§2)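 Purified rat cerebrocortical synaptosomes loaded with [3H]D-aspartate and superfused. 100 μM BzATP added for 120 s. Compound added 8 min before BzATP. Ca2+-free conditions used medium with 0.5 mM EGTA, added 18 min before BzATP. Log concentration–response for inhibition of evoked efflux. Mean ± SEM of 3−12 independent experiments in triplicate.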

[16] = tested on: Rattus norvegicus; assay: Antinociceptive activity against carrageenan-induced paw edema in rat assessed as paw edema volume at 40 mg/kg, po measured after 30 mins (reference value: 2.71+/- 0.08 ml); assay type: functional
[17] = tested on: Rattus norvegicus; assay: Antinociceptive activity against carrageenan-induced hyperalgesia in rat assessed as paw pressure at 60 mg/kg, po measured after 60 mins (reference value: 31.8 +/- 2.2 g); assay type: functional; in short: as §1
[18] = target: T1, P2X purinoceptor 7 (Rattus norvegicus); assay: Antagonist activity at P2X7 in Sprague-Dawley rat synaptosome assessed as inhibition of BzATP-induced [3H]D-aspartate efflux preincubated at 0.1 uM for 8 mins by liquid scintillation counting; details: Brain; in short: as §2
[19] = tested on: Rattus norvegicus; assay: Antinociceptive activity against carrageenan-induced hyperalgesia in rat assessed as paw pressure at 10 mg/kg, po measured after 30 mins (reference value: 30.6 +/- 3.2 g); assay type: functional; in short: as §1
[20] = tested on: Rattus norvegicus; assay: Antinociceptive activity against carrageenan-induced hyperalgesia in rat assessed as paw pressure at 10 mg/kg, po measured after 60 mins (reference value: 31.8 +/- 2.2 g); assay type: functional; in short: as §1

Compound | inhibition [1] | Activity [2] [g] | Activity [3] [g] | Activity [4] [g] | Activity [5] [g] | Activity [6] [g] | Activity [7] [mL] | inhibition [8] | Activity [9] [mL] | Activity [10] [g] | Activity [11] [g] | Activity [12] [g] | Activity [13] [g] | inhibition [14] | inhibition [15] | Activity [16] [mL] | Activity [17] [g] | inhibition [18] | Activity [19] [g] | Activity [20] [g]
O=C(NC1(C(=O)NCCc2c[nH]cn2)C2CC3CC(C2)CC1C3)c1ccccc1 (stereo not given) | Active |  |  |  |  |  |  |  |  |  |  |  |  |  |  |  |  |  |  | 
CCOc1ccc(Nc2ccc(/C(=C3C=C/C(=[N+](/CC)Cc4cccc(S(=O)(=O)[O-])c4)C=C/3C)c3ccc(N(CC)Cc4cccc(S(=O)(=O)[O-])c4)cc3C)cc2)cc1.[Na+] [BRILLIANT BLUE G] |  | 45.6 | 46.3 | 40.2 | 38.7 | 50.8 | 2.21 | inactive | 2.63 | 49.6 | 47.2 | 36.2 | 37.1 | Active | Active | 2.17 | 43.8 | Active | 43.1 | 38.5
